The text below walks through data of ChEMBL document CHEMBL3856275, “Discovery of Second Generation Reversible Covalent DPP1 Inhibitors Leading to an Oxazepane Amidoacetonitrile Based Clinical Candidate (AZD7986)” (J Med Chem, 2016).

Where only a bound is given, the exact number is not on record here.

One data set deals with Cathepsin D (Homo sapiens, UniProt P07339). The data set can be described thus: Inhibition of human recombinant cathepsin D.
Data set [1] in a line: Protein binding in human plasma at 10 uM after 6 hrs by LC-MS/MS method. The data set is classed as ADME, cell-free. The settings on record: read-out: PPB (converted).
Data set [2] has as its target Dipeptidyl peptidase 1 (Homo sapiens, UniProt P53634).
Data set [3] in a line: Intrinsic clearance in dog hepatocytes at 1 uM after 5 to 120 mins by LC-MS/MS method. The data set is classed as ADME, cell-based, Canis lupus familiaris, Hepatocyte. A digest of the protocol:
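Hepatocyte intrinsic clearance for rat and dog, given in µL/min/10^6 cells.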

In a further data set the target is Cathepsin Z (Homo sapiens, UniProt Q9UBR2). The data set can be described thus: Inhibition of human recombinant cathepsin Z.
Another data set has as its target Cathepsin B (Homo sapiens, UniProt P07858). The data set can be described thus: Inhibition of human recombinant cathepsin B.
Data set [4] can be described thus: Intrinsic clearance in human liver microsomes at 1 uM after 5 to 40 mins by LC-MS/MS method. The settings on record: read-out: CLH. It is filed as ADME.
The target of data set [5] is Voltage-gated inwardly rectifying potassium channel KCNH2 (Homo sapiens, UniProt Q12809).
Data set [6] in a line: Clearance in Beagle dog at 1 mg/kg, iv and 2 mg/kg, po. It is filed as ADME, organism-based, Canis lupus familiaris. As to conditions: in vivo.
Data set [7] is described as follows: Clearance in Sprague-Dawley rat at 1 mg/kg, iv or 3 mg/kg, po. The data set is classed as ADME, organism-based. As to conditions: in vivo.
The nature of data set [8]: Protein binding in rat plasma at 10 uM after 6 hrs by LC-MS/MS method. The data set is classed as ADME, cell-free. The settings on record: read-out: PPB (converted).
The target in data set [9] is T1, Dipeptidyl peptidase 1 (Mus musculus, UniProt P97821).
T1 sequence (P97821 whole entry): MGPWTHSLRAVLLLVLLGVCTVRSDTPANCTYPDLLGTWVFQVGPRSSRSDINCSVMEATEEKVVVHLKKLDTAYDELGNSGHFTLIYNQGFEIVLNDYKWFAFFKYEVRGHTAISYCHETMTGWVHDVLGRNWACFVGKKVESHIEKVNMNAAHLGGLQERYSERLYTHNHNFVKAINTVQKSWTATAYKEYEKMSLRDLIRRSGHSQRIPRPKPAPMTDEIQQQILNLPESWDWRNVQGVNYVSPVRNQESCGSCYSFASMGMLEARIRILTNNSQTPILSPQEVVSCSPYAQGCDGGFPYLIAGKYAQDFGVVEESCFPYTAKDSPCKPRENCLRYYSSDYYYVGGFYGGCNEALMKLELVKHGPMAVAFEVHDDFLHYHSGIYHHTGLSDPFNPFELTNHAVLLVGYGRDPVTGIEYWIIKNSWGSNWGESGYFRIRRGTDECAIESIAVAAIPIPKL
The experiment in a line: Inhibition of mouse DPP1 using Gly-Arg-AMC as substrate preincubated for 30 mins followed by substrate addition by fluorometric assay. A digest of the protocol: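 Recombinant mouse DPP1 enzyme, tested under the same conditions as the human assay. Fluorometric assay in piperazine-based buffer.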

In a further data set the target is T2, Cathepsin K (Homo sapiens, UniProt P43235).
T2 sequence (P43235 whole entry): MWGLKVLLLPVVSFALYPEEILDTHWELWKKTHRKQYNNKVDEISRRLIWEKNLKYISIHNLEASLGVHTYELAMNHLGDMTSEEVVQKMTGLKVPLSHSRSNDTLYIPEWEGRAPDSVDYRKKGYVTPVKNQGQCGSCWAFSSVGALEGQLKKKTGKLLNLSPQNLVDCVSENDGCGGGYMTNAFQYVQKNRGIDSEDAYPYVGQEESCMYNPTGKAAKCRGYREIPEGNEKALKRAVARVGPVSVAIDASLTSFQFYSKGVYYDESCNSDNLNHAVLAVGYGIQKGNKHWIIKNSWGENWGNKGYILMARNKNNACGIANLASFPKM
The experiment in a line: Inhibition of human recombinant cathepsin K.

Data set [10] is described as follows: Intrinsic clearance in dog hepatocytes assessed per 10^6 cells at 1 uM after 10 to 90 mins by LC-MS/MS method. The data set is classed as ADME, cell-based, Canis lupus familiaris, Hepatocyte.
Data set [11] in a line: Volume of distribution at steady state in Sprague-Dawley rat at 1 mg/kg, iv or 3 mg/kg, po. It is filed as ADME, organism-based. As to conditions: in vivo, read-out: Vdss.
Data set [12] in a line: Volume of distribution at steady state in Han Wistar rat at 1 mg/kg, iv and 3 mg/kg, po. The data set is classed as ADME, organism-based. The settings on record: in vivo, read-out: Vdss. In outline:
(§1)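 Han Wistar rat PK with 1 mg/kg iv and 3 mg/kg po doses, both in pH3 buffer. Clearance is given in ml/min/kg, Vss in L/kg and t1/2 in h.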

Data set [13] is described as follows: Oral bioavailability in Beagle dog at 2 mg/kg. It is filed as ADME, organism-based, Canis lupus familiaris. The settings on record: in vivo.
Data set [14] is described as follows: Propionaldehyde reactivity assessed as half life of the compound at pH 7.4 by LC-UV method. It is filed as physicochemical.
The nature of data set [15]: Apparent permeability across apical to basolateral side in human Caco2 cells at 10 uM after 2 hrs by LC-MS/MS method. The data set is classed as ADME, cell-based. As to conditions: Caco-2. In outline: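 Caco-2 bidirectional permeability run as P_app, given in cm/s x 10^-6.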
Data set [16] is described as follows: Inhibition of rabbit DPP1 expressed in CHO cells using Gly-Arg-AMC as substrate preincubated for 30 mins followed by substrate addition by fluorometric assay. It is filed as cell-based, Oryctolagus cuniculus.
Data set [17] can be described thus: Clearance in Han Wistar rat at 1 mg/kg, iv and 3 mg/kg, po. It is filed as ADME, organism-based. The settings on record: in vivo. In outline: as §1
The next data set has as its target Cathepsin S (Homo sapiens, UniProt P25774). The data set can be described thus: Inhibition of human recombinant cathepsin S.
Data set [18] is described as follows: Half life in Beagle dog at 1 mg/kg, iv and 2 mg/kg, po. The data set is classed as ADME, organism-based, Canis lupus familiaris. The settings on record: in vivo.

Dipeptidyl peptidase 1 (Homo sapiens, UniProt P53634), sequence (P53634 25-134 limits assumed): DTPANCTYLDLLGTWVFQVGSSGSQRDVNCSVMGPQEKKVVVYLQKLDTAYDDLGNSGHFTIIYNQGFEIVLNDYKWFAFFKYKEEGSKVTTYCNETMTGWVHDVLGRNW
Dipeptidyl peptidase 1 (Homo sapiens, UniProt P53634), sequence (P53634 231-394 limits assumed): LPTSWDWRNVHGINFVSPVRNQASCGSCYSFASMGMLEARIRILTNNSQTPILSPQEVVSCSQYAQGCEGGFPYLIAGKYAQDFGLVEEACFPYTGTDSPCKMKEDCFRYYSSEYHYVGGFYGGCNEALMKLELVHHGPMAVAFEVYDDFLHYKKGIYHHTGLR
Dipeptidyl peptidase 1 (Homo sapiens, UniProt P53634), sequence (P53634 395-463 limits assumed): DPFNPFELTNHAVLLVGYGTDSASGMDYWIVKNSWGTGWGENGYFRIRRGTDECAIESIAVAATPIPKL
Voltage-gated inwardly rectifying potassium channel KCNH2, sequence (Q12809 whole entry): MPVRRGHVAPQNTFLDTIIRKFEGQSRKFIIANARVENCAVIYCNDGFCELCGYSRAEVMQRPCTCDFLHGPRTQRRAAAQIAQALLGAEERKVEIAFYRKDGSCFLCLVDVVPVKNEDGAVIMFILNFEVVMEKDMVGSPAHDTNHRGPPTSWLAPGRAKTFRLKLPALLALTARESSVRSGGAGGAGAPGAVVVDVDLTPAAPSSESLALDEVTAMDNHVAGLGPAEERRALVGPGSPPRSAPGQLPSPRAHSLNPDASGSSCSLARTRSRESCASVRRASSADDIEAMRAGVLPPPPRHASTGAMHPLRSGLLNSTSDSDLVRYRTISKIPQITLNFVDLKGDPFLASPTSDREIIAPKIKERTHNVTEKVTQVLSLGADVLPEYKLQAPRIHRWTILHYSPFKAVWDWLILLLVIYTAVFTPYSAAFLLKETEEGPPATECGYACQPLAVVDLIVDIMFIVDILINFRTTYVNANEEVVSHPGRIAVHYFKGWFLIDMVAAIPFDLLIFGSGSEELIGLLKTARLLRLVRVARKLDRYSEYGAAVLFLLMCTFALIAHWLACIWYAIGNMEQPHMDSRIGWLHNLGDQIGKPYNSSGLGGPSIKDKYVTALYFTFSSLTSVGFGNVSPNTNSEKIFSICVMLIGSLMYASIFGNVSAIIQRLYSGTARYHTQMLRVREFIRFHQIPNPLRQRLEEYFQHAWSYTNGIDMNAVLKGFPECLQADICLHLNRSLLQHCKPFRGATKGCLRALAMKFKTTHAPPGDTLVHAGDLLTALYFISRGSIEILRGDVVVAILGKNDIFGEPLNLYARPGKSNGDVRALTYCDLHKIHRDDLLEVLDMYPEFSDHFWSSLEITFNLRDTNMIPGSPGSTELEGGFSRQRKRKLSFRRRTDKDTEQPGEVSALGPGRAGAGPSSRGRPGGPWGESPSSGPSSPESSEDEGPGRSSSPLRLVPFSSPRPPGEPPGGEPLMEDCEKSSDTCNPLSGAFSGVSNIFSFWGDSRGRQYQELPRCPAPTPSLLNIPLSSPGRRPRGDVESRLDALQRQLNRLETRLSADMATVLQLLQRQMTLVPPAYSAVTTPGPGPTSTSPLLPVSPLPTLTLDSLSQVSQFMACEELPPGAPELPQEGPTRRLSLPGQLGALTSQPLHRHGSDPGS
Cathepsin Z, sequence (Q9UBR2 whole entry): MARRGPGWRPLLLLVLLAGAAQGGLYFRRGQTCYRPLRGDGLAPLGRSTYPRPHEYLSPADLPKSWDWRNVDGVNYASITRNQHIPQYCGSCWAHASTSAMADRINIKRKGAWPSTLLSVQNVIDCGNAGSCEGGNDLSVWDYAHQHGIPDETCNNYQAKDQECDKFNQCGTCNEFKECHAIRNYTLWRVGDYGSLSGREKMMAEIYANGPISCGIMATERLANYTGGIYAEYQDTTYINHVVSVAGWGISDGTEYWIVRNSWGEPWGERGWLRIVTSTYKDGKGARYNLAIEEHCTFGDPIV
Cathepsin S, sequence (P25774 whole entry): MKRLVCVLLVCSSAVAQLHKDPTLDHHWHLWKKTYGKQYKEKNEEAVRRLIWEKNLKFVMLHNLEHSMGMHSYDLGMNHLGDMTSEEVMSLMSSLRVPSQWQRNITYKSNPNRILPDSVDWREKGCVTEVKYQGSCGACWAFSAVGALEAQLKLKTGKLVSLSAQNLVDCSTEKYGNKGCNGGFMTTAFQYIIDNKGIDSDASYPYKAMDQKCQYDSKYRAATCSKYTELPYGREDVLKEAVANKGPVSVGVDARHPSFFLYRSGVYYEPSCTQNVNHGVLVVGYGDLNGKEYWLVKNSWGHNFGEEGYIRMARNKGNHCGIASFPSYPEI
Cathepsin D, sequence (P07339 65-162 limits assumed): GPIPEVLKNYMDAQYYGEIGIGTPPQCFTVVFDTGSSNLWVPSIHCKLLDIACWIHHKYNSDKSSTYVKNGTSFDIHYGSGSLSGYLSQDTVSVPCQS
Cathepsin D, sequence (P07339 169-412 limits assumed): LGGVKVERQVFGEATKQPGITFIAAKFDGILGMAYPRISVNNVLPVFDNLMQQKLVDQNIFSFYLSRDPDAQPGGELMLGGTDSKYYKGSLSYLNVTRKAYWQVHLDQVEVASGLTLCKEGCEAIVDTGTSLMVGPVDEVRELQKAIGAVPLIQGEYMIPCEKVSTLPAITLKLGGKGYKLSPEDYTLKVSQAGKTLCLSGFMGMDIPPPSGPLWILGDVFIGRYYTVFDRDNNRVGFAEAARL

Regarding `Cn1c(=O)oc2ccc(-c3ccc(C[C@@H](C#N)NC(=O)[C@@H]4CNCCCO4)cc3)cc21` [BRENSOCATIB], the half-maximal inhibitory concentration (IC50) on Cathepsin D is over 20 µM; on Cathepsin Z, over 20 µM; on Cathepsin B, over 20 µM; in data set [5], over 33 µM; at Dipeptidyl peptidase 1 [9] it was 0.0251 µM; at Cathepsin K, over 20 µM. Besides, on Cathepsin S, the 50% inhibitory concentration (IC50) was over 20 µM. Also, the fraction unbound at 6 h, 10 µM in data set [1] was 0.13; in data set [8], 0.06. For the same compound, the T1/2 at Dipeptidyl peptidase 1 [2] was determined as 3 min. The CLH was under 1 µL/min/1e6 cells in data set [3] and under 3.5 µL/min/10^6 cells in data set [10]. Moreover, in [4], the microsomal CLint at 1 µM is under 14 µL/min/mg. Moreover, the clearance in data set [6] stood at 8 mL/min/kg; in data set [7] it was 1 mL/min/kg; in [17] it was 7 mL/min/kg. The Vd in data set [11] was 1 L/kg; in data set [12], 2.5 L/kg. The compound also came in with a bioavailability in data set [13] of 92%. In addition, the half-life in data set [14] is over 50 h; in data set [18], 18 h. Further, the Papp A→B at 2 h, 10 µM in [15] came to 4 ×10⁻⁶ cm/s. The pIC50 in data set [16] is on record as 7.8.
